Assay [1] is described as follows: thallium flux activation in parental CHO cells, counter-screen for KCNQ1 potentiator project (AID 493006). As to conditions: parental CHO-K1 cells, FluxOR thallium flux, at 10 µM; hits give high values. Put shortly:
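Material: parental CHO-K1 cells, FluxOR dye-loaded; Also added: Potassium/thallium depolarization pulse; Schedule: overnight 37 °C plating, 90 min dye, 20 min dark compound; Signal: kinetic FluxOR fluorescence, 10 s baseline, 110 s after stimulus.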
A general note: Counterscreens check selectivity or assay interference.

Assay [2] deals with Potassium voltage-gated channel subfamily KQT member 1 (Homo sapiens) (UniProt P51787). The assay can be described thus: KCNQ1 potassium channel potentiators, confirmation, FluxOR thallium flux, CHO cells, duplicates (AID 493007;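 active = potentiation averaged over duplicate wells exceeding buffer-only control mean by more than 3 SD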;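 for outcome: cells depolarized by a potassium plus thallium sulfate stimulus after compound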). The note with it: KCNQ1 cell line, FluxOR thallium flux fluorescence, at 10 µM; hits give high values, % of reference activator effect, buffer zero. Put shortly:
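System: KCNQ1-expressing CHO cell line; technique: kinetic thallium influx fluorescence with FluxOR dye, 10 s baseline, 110 s post-stimulus; timing: dye 90 min then compound 20 min, both at room temperature; controls: buffer-only wells as 0% and R-L3 activator as 100%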

Assay [3] has as its target Potassium voltage-gated channel subfamily KQT member 2 (Rattus norvegicus) (UniProt O88943). Briefly: rat KCNQ2 channel potentiation, selectivity assay for KCNQ1 potentiator project, KCNQ2-CHO-K1 cells (AID 493009;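 active = mean duplicate potentiation above the buffer control mean plus 5 SD of buffer wells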;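 note: assay conditions were tuned for KCNQ1 rather than KCNQ2 modulators; signal is max minus min fluorescence divided by baseline after thallium stimulus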). As to conditions: FluxOR thallium flux fluorescence, at 10 µM; hits give high values, scaled: buffer 0, activator control 100.
Assay [4] deals with Potassium voltage-gated channel subfamily KQT member 1 (Homo sapiens) (UniProt P51787). The assay can be described thus: KCNQ1 channel current potentiators, confirmation, orthogonal assay for KCNQ1 potentiator project, IonWorks patch clamp, KCNQ1-CHO cells (AID 493184;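 active = current rise at least 3 SD above the untreated control mean in each of two repeat wells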). As to conditions: automated patch clamp current, at 10 µM; hits give high values. In outline:
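Test system: KCNQ1-expressing CHO cells. Medium: pH 7.4 external bath. Probe or stimulus: voltage step from -90 mV holding to +40 mV, 2,000 ms. Compound: 10 µM final, single point. Detection: automated perforated-patch electrophysiology. Read-out: percent current increase versus pre-compound level. Repeats: two replicates.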
Background: Patch clamp records ionic current or voltage across a cell membrane.

Assay [5] deals with Potassium voltage-gated channel subfamily E member 1 (Homo sapiens) + Potassium voltage-gated channel subfamily KQT member 1 (Homo sapiens) (UniProt P15382+P51787). Briefly: KCNQ1/KCNE1 complex potentiators, confirmation, selectivity assay for KCNQ1 potentiator project, thallium flux, CHO-K1 KCNQ1/E1 cells (AID 493186;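 active = mean duplicate activation above the buffer control mean plus 5 SD of those controls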). The note with it: FluxOR thallium flux, at 10 µM; hits give high values. In outline:
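Material: CHO-K1 cells with KCNQ1/E1 / Timing: dye 90 min, compound 20 min, room temperature / Technique: kinetic thallium-sensitive FluxOR dye fluorescence / Read-out: percent activation scaled between buffer and R-L3 ratio signals / Replicates: tested in duplicate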

Active and inactive are the calls of the source.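 Rule for the calls, unless noted: active = duplicate-averaged activation above buffer control mean plus 5 SD of those controls; inactive = the rest.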

Chain of Potassium voltage-gated channel subfamily E member 1 (Homo sapiens) + Potassium voltage-gated channel subfamily KQT member 1 (Homo sapiens) (P51787 whole entry, looked up): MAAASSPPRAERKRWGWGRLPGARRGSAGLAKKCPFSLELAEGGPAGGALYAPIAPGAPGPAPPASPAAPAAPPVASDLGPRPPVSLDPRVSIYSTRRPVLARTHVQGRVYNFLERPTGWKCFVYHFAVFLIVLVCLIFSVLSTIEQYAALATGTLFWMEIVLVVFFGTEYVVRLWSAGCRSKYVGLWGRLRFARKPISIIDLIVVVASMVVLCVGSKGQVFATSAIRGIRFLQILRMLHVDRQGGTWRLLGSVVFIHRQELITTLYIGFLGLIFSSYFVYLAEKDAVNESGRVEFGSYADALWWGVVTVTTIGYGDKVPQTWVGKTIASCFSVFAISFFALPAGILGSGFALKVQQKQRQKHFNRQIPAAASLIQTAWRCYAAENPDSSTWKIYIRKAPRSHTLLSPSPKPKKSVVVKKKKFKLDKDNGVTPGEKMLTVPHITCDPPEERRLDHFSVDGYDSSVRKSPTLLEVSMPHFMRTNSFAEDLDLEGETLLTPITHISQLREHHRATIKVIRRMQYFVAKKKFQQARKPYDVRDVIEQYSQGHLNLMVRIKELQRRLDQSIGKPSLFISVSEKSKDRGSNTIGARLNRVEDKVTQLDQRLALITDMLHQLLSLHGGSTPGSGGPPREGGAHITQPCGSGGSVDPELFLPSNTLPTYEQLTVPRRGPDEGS
Chain of Potassium voltage-gated channel subfamily KQT member 2 (Rattus norvegicus) (O88943 whole entry, looked up): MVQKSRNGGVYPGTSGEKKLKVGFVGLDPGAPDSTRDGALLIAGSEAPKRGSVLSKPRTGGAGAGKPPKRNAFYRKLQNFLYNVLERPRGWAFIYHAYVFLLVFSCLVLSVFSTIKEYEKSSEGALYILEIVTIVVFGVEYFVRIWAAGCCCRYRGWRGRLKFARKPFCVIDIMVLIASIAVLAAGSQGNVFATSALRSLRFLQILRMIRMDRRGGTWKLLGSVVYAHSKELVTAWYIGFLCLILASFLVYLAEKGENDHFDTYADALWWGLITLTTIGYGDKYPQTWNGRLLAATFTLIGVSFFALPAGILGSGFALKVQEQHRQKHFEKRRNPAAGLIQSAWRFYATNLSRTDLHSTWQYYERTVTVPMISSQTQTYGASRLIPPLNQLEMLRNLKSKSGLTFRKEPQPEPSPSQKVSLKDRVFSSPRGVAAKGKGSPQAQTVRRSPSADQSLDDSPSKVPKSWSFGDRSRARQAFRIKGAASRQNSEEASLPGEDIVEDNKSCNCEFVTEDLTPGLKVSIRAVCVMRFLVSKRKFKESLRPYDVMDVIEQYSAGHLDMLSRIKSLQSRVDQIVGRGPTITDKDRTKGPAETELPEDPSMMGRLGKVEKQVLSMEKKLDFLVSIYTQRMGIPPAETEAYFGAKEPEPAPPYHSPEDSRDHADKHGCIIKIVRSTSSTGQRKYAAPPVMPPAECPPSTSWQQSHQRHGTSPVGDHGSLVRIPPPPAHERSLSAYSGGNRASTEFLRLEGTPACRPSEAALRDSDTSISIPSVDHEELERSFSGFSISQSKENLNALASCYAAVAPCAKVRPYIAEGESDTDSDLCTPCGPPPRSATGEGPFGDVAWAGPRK
Chain of Potassium voltage-gated channel subfamily KQT member 1 (Homo sapiens) (P51787 whole entry, looked up): as the sequence (P51787 whole entry, looked up) above

With `Cc1ccc(/C=N/NC(=O)c2cc(C3CC3)nc3ccccc23)o1`, the result in assay [1], in assay [3], in assay [4] and in assay [5] was inactive. In addition, the potentiation in assay [2] is 29.5% (active).
Consider `Fc1ccc(/C=N/n2c(C3CCCCC3)n[nH]c2=S)cc1`, for which the outcome in assay [1], in assay [2], in assay [3], in assay [4] and in assay [5] was inactive.
On to `CC(=O)Nc1ccc(NC(=O)CSC2=NS(=O)(=O)c3cc(Cl)ccc3N2)cc1`, for which the outcome in assay [1], in assay [2], in assay [3], in assay [4] and in assay [5] was inactive.
With `Cc1ccc(NC2=C(Cl)C(=O)OC2OC(=O)c2ccc(C)cc2)cc1` (stereo not given), the result in assay [1], in assay [2], in assay [3], in assay [4] and in assay [5] was inactive.
Take `COc1ccc2c(c1)[nH]c1c(=O)n(/N=C/c3ccc(OC)c(CN4CCCC4)c3)cnc12`: the result in assay [1], in assay [2], in assay [3], in assay [4] and in assay [5] was inactive.
With `CCCn1c(N)c(C(=O)CSc2nc3ccccc3c(=O)n2Cc2ccccc2)c(=O)[nH]c1=O`, the result in assay [1], in assay [2], in assay [3], in assay [4] and in assay [5] was inactive.
On to `Cn1ccnc1C(=O)c1cccc([N+](=O)[O-])c1`, for which the outcome in assay [1], in assay [3], in assay [4] and in assay [5] was inactive. Also, the potentiation in assay [2] is 18.5% (active).
Consider `Cc1ccccc1C(OCCN(C)C)C1CCCCC1` (stereo not given), for which the outcome in assay [1], in assay [2], in assay [3], in assay [4] and in assay [5] was inactive.
As for `COc1ccc(C2CC(c3c(-c4ccccc4)c4cc(Cl)ccc4[nH]c3=O)=NN2S(C)(=O)=O)cc1OC` (stereo not given), the outcome in assay [1], in assay [2], in assay [3], in assay [4] and in assay [5] was inactive.
As to `COc1cccc(NC(=S)N/N=C2/CCCCc3ccccc32)c1`, the result in assay [1], in assay [3], in assay [4] and in assay [5] was inactive. Moreover, the potentiation in assay [2] is 26% (active).
In the case of `CCOC(=O)c1cccc(NC(=O)CCc2nnc3ccc(N4CCCCC4)nn23)c1`, the outcome in assay [1], in assay [2], in assay [3], in assay [4] and in assay [5] was inactive.
Turning to `Cc1cc(C(=O)NCc2ccc(S(N)(=O)=O)cc2)ccc1[N+](=O)[O-]`, the result in assay [1], in assay [2], in assay [3], in assay [4] and in assay [5] was inactive.
As for `CC1=NOC(=O)/C1=C\c1ccc(-c2ccc(Cl)cc2Cl)o1`, the result in assay [1], in assay [2], in assay [3], in assay [4] and in assay [5] was inactive.
As to `COc1cc(-c2noc(C)c2-c2ccc(N(C)C)nc2)cc(OC)c1OC`, the outcome in assay [1], in assay [2], in assay [3], in assay [4] and in assay [5] was inactive.
As to `Cc1[nH]c(=S)c(C#N)c(C)c1Cc1ccc(Cl)cc1Cl`, the result in assay [1], in assay [2], in assay [3], in assay [4] and in assay [5] was inactive.
For `CN1CCN(C(c2ccc(Cl)cc2)c2cc(Cl)c3cccnc3c2O)CC1` (stereo not given), the result in assay [1], in assay [2], in assay [3], in assay [4] and in assay [5] was inactive.
`CCOC(=O)c1[nH]c2cc(OC)c(OC)cc2c1NC(=O)CN(C)C1CCCCC1`: the result in assay [1], in assay [3], in assay [4] and in assay [5] was inactive. Moreover, the potentiation in assay [2] was 18% (active).
Consider `CCN(CC)C(=S)SCC(=O)Nc1nc(=O)c2ccccc2s1`, for which the outcome in assay [1], in assay [2], in assay [3], in assay [4] and in assay [5] was inactive.
`O=C(NNC(=O)c1cc(-c2ccccc2)nn1-c1ccccc1)c1ccccc1`: the outcome in assay [1], in assay [2], in assay [3], in assay [4] and in assay [5] was inactive.
As for `Cn1c(=O)cc(NCc2ccccc2)[nH]c1=O`, the result in assay [1], in assay [2], in assay [3], in assay [4] and in assay [5] was inactive.
In the case of `CC(C)(C)NCC(O)CON=C1c2ccccc2-c2ccccc21` (stereo not given), the result in assay [1], in assay [2], in assay [3] and in assay [4] was inactive. For the same molecule, the activation in assay [5] was 15.2% (active).
Consider `Cc1ccc(C(=O)NC(=S)N2CCN(c3ccccc3F)CC2)cc1`, for which the outcome in assay [1], in assay [2], in assay [3], in assay [4] and in assay [5] was inactive.
Regarding `COC1(c2ccccc2)NC(=S)NN=C1c1ccccc1` (stereo not given), the result in assay [1], in assay [2], in assay [3], in assay [4] and in assay [5] was inactive.
On to `CCc1ccc2oc(C(=O)NC3CCS(=O)(=O)C3)cc(=O)c2c1` (stereo not given), for which the result in assay [1], in assay [2], in assay [3], in assay [4] and in assay [5] was inactive.
Regarding `COc1ccc(C(=O)NNC(=O)C(=O)NCc2ccccc2)cc1`, the result in assay [1], in assay [4] and in assay [5] was inactive. Further, the potentiation was 29% (active) in assay [2] and 144% (active) in assay [3].
In the case of `CN1CCN(c2ccc(S(=O)(=O)N3CCCCC3)cc2NC(=O)COc2cccc(Cl)c2)CC1`, the result in assay [1], in assay [2], in assay [3], in assay [4] and in assay [5] was inactive.
As for `CCOC(=O)N1CCC(N2C(=O)c3ccc(C(=O)NCCC(C)C)cc3C2=O)CC1`, the outcome in assay [1], in assay [4] and in assay [5] was inactive. Moreover, the results for the potentiation in assay [2] and in assay [3] were 69% (active) and 150% (active), respectively.
On to `CC(NC(=O)c1ccco1)C(=O)N(C)Cc1ccc(C(F)(F)F)cc1` (stereo not given), for which the outcome in assay [1], in assay [2], in assay [3], in assay [4] and in assay [5] was inactive.
For `COC(=O)CSc1nc(NC(C)C)nc(N(C)C)n1`, the outcome in assay [1], in assay [2], in assay [3], in assay [4] and in assay [5] was inactive.

(Values after PubChem BioAssay.)
